Test results taken from article PMC6028938 (Neurobiology of disease, 2018).

How the values were obtained:
PKA CαM120A [1] = biological target: T1, PKA CαM120A (Mus musculus, UniProt P05132, M121A); assay: Atxn1 2Q/2Q; format: cell-based
PKA CαM120A [2] = biological target: T1, PKA CαM120A; format: biochemical
CαM120A = CαM120A (Mus musculus, UniProt P05132, M121A); assay: 1-NM-PP1 delivered in vivo; details: cage drinking water or intra-cerebro-ventricular injections, data not shown
[3] = mice, delivered in drinking water or by IP injection; cited from earlier work
PKA pathway = details: postnatal day 7 ATXN1[82Q] mouse cerebellar slices; cited from earlier work
[4] = test system: RFP-ATXN1[82Q] in DAOY cells; assay: Live cell imaging of DAOY cells stably expressing RFP-ATXN1[82Q]; format: cell-based, human
Procedure, shortened: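 DAOY cells stably carrying RFP-ATXN1[82Q]-IRES-YFP, grown on 35 mm plates and moved to imaging chambers heated to 37 °C. At time zero, 10 nM test compound or DMSO vehicle was added. Brightfield and RFP images were taken every 2 minutes on an inverted fluorescence microscope.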

Atxn1[66Q] and Atxn1[2Q] = assay: GSK690693 treatment in Atxn1 66Q/2Q cerebellar slice cultures; format: cell-based, mouse; details: 10 μM
endogenous human ATXN1 = assay: SCA1 patient iPSC-derived neuronal cells, western blot of ATXN1; format: cell-based; details: 10 μM, two-day treatment
Procedure, shortened: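 NPCs differentiated 7 days in DMEM/F12 with 100 ng/ml FGF8, 200 ng/mL SHH and 1:100 N2; β-III tubulin-stained. Treated 2 days with 10 μM test compound, lysed in Tris-Triton buffer. Western blot: MoAb-17 (1 ng/μl) for pS776, 11750 for total ATXN1, GAPDH-normalised.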

mice = details: mouse
PKA = details: cited from earlier work
MSK = details: read-out: IC50 as MSK inhibitor; cited from earlier work
[5] = 20 μM 1-NM-PP1, three-day incubation, vs no treatment or DMSO
[6] = one day of exposure, P10 slices

With `CC(C)(C)n1nc(Cc2cccc3ccccc23)c2c(N)ncnc21` [1-NM-PP1] as the compound, how does the “level of Atxn1[2Q] protein” value (PKA CαM120A [1]; [5]) read?
The value was “failed to affect”.

And the “phosphorylation of pan-PKA substrates” value (PKA CαM120A [1]; [5])?
The value was “failed to affect”.

And the “inhibition of S776 phosphorylation” value (PKA CαM120A [2]; 10 μM 1-NM-PP1, the highest dose tested)?
The value was “Subtle inhibition”.

And the “inhibition of CαM120A in vivo” value (CαM120A)?
The value was “failed”.

What about the “blood brain barrier crossing” value [3] of the same compound?
Its value is “cross the blood brain barrier”.

Which “dendritic morphology of cerebellar slices” value (PKA pathway) does the source give for `C=C[C@@]1(C)CC(=O)[C@]2(O)[C@@]3(C)[C@@H](O)CCC(C)(C)[C@@H]3[C@H](O)[C@H](OC(C)=O)[C@@]2(C)O1` [forskolin] here?
Its value is “enhanced dendritic morphological abnormalities”.

Which “RFP-ATXN1[82Q] signal” value ([4]; 10 nM staurosporine, as early as two minutes post-treatment, continued to decrease out to six minutes, 37 °C) does the source give for `CN[C@@H]1C[C@H]2O[C@@](C)([C@@H]1OC)n1c3ccccc3c3c4c(c5c6ccccc6n2c5c31)C(=O)NC4` [Staurosporine] here?
Its value is “substantially diminished”.

What about the “fluorescently tagged ATXN1[82Q] detectability” value ([4]; after four minutes of exposure to staurosporine) of the same compound?
The value was “no longer detectable”.

For `CCn1c(-c2nonc2N)nc2c(C#CC(C)(C)O)ncc(OC[C@H]3CCCNC3)c21` [GSK690693, 4-[2-(4-Amino-1,2,5-oxadiazol-3-yl)-1-ethyl-7-[(3S)-3-piperidinylmethoxy)-1H-imidazo[4,5-c]pyridin-4-yl]-2-methyl-3-butyn-2-ol], which “S776 phosphorylation status (MoAB-17 blot)” value (Atxn1[66Q] and Atxn1[2Q]; by 5 days of treatment) is on record?
The value was “decrease in pS776”.

And the “phosphorylation of other cerebellar proteins with PKA consensus site RRX(S/T) (pan-PKA substrates antibody)” value (Atxn1[66Q] and Atxn1[2Q]; by one day of treatment)?
Its value is “Inhibition”.

What about the “reduction of Atxn1[2Q] level” value (Atxn1[66Q] and Atxn1[2Q]; five days) of the same compound?
The value was 68%.

And the “reduction of Atxn1[66Q] level” value (Atxn1[66Q] and Atxn1[2Q]; five days)?
The value was 70%.

And the “reduction of Atxn1[2Q] level” value (Atxn1[66Q] and Atxn1[2Q]; [6])?
The value was 22%.

What about the “reduction of Atxn1[66Q] level” value (Atxn1[66Q] and Atxn1[2Q]; [6]) of the same compound?
Its value is 29%.

What about the “reduction of Atxn1[2Q] level” value (Atxn1[66Q] and Atxn1[2Q]; three days) of the same compound?
Its value is 54%.

And the “reduction of Atxn1[66Q] level” value (Atxn1[66Q] and Atxn1[2Q]; three days)?
The value was 56%.

What about the “reduction of endogenous ATXN1 levels” value (endogenous human ATXN1) of the same compound?
The value was 44%.

What about the “amount of Atxn1[2Q] protein” value (PKA CαM120A [1]; 10 μM GSK690693, two days) of the same compound?
The value was “significantly decreased”.

And the pan-PKA substrate phosphorylation (PKA CαM120A [1]; 10 μM GSK690693, two days)?
The pan-PKA substrate phosphorylation was “dramatically decreased”.

What about the “concentration that blocks ATXN1[30Q]-S776 phosphorylation” value (PKA CαM120A [2]; Cα M120A cerebellar extracts as kinase source) of the same compound?
Its value is no more than 10 nM.

And the toxicity in vivo (mice)?
The toxicity in vivo was “very toxic with treated mice having seizures”.

What about the “IC50s for AGC kinase family members including PKA (in words)” value (PKA) of the same compound?
The value was “nanomolar”.

Which IC50 (MSK) does the source give for `CCn1c(-c2nonc2N)nc2cncc(CNC3CCNCC3)c21` [SB-747651A] here?
The IC50 was 0.011 µM.

What about the “inhibitory activity towards PKA relative to MSK (less)” value (PKA) of the same compound?
Its value is “approximately 10 fold”.
